Results pooled from the literature.
Protocols differ between the studies behind these lines.
Target: Phosphatidylinositol 4-kinase beta (PI4KB, Homo sapiens, UniProt Q9UBF8)

Compound | read-out | mode | technique | tested at | endpoint | value
Cn1cc(-c2cccc(N3CCc4c(sc5c4CC(C)(C)C5)C3=O)c2CO)cc(Nc2ccncn2)c1=O | enzyme activity | inhibitor |  | 1 µM | inhibition | -4%
Cc1nn(C)cc1-c1nc2c(N3CCN(Cc4ccc(Cl)cc4)CC3)c(Cl)cnc2[nH]1 | binding |  | competition with immobilised ligand | 1 µM | remaining binding | 100%
Cn1cncc1[C@](O)(COc1ccc(C#N)cc1-c1ccc(OC(F)(F)F)cc1)c1ccc(C#N)cc1 | cell-free assay |  | competition with immobilised ligand | 1 µM | remaining binding | 94%
C#Cc1n[nH]c2c(-c3cn(C(C)c4ccccn4)c(=O)[nH]c3=O)cc(F)cc12 (centres unmarked) | enzyme activity | inhibitor |  | 1 µM | inhibition | -4.1%
Nc1ncc(-c2nc(N3CCOCC3)nc(N3CCOCC3)n2)c(C(F)F)n1 | binding |  | competition with immobilised ligand | 10 µM | remaining binding | 75%
C#Cc1n[nH]c2c(-c3cn([C@@H](C)c4ccccc4)c(=O)[nH]c3=O)cc(F)cc12 | enzyme activity | inhibitor |  | 0.1 µM | inhibition | -2.5%
Cn1cc(-c2cc(F)cc(N3CCn4c(cc5c4CCCC5)C3=O)c2CO)cc(Nc2ccc(N3CCN(C4COC4)CC3)cn2)c1=O | enzyme activity | inhibitor |  | 0.1 µM | inhibition | -3%
COc1ncccc1-c1cnn2ccc(N3CCN(C(=O)OC(C)C)CC3)nc12 | binding |  | competition with immobilised ligand | 1 µM | remaining binding | 100%
